Consider five compounds from paper PMC6172447 (iScience, 2018).

SMILES strings stand for the structures.

Experiment [1] concerns U2OS cells stably expressing EGFP-DFCP1. Kind of experiment: Omegasome formation, EGFP-DFCP1 puncta by live-cell fluorescent microscopy. The class given is cell-based, human. Put shortly: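 U2OS cells stably expressing EGFP-DFCP1 were given vehicle or 100 nM AZD8055, with or without 5 μM test compound, for 2.5 hr. They were imaged live by fluorescence microscopy in the green FITC channel. EGFP-DFCP1 objects per cell were counted in 20–25 cells per condition. Mean ± SEM; two-tailed unpaired t test.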

Experiment [2] has as its system U2OS cells. The experiment in a line: Phagophore formation, endogenous ATG12 immunofluorescence. The class given is cell-based, human.
Experiment [3] has as its system U2OS cells. The experiment in a line: Autophagic turnover, BafA1-induced LC3B-II accumulation by immunoblotting. The class given is cell-based, human. For orientation: In western blotting, separated proteins are transferred to a membrane and probed.
In experiment [4] the test system is nutrient-starved murine embryonic fibroblasts. The following applies: 1 μM, ref Petherick et al., 2015; cited from earlier work.
The next experiment has as its system ULK1. Conditions: ref Egan et al., 2015; cited from earlier work.
The next experiment relates to AMPK. Kind of experiment: KinaseProfiler radiometric assay, AMPK. The class given is biochemical, human. Conditions: selectivity profiling, 40 nM ULK-101 or 15 nM ULK-100.
Experiment [5] relates to 327 recombinant human kinases. Kind of experiment: KinaseProfiler radiometric selectivity profiling, wild-type human kinase panel. The following applies: 326 non-ULK1 kinases; 500 nM SBI-0206965, 40 nM ULK-101, or 15 nM ULK-100. The class given is biochemical.
The mark [6] stands for this setting: 5 μM ULK-101 co-treatment with 100 nM AZD8055, 2.5 hr.

As to `COc1ccc(-c2ccc3c(N4CCOC[C@@H]4C)nc(N4CCOC[C@@H]4C)nc3n2)cc1CO` [AZD8055, reference compound], the “Increase in abundance of DFCP1-positive puncta” value in experiment [1] (100 nM AZD8055, 2.5 hr, vs vehicle) is recorded as “over 3 fold”. For the same compound, the ATG12-positive puncta formation result in the experiment on U2OS cells [2] (100 nM AZD8055, 2.5 hr) is recorded as “distinct ATG12-positive puncta”. Besides, in the experiment with U2OS cells [3] (100 nM AZD8055, within 1 hr), the “Increase in BafA1-induced LC3B-II accumulation” value is “over 2 fold”.
In the case of `CN1CCc2cc(Nc3ncc(C4CC4)c(NCCCNC(=O)C4CCC4)n3)ccc2C1` [MRT68921], the “Effect on BafA1-induced LC3-II accumulation” value in experiment [4] is “block BafA1-induced LC3-II accumulation”.
On to `CNC(=O)c1ccccc1Oc1nc(Nc2cc(OC)c(OC)c(OC)c2)ncc1Br` [SBI-0206965], for which, in the experiment with ULK1, the “Effect on Beclin 1 Ser15 phosphorylation in cells” value is recorded as “reduce Beclin 1 Ser15 phosphorylation”.
For `CC(C)[C@H](NC(=O)c1cc(-c2cnn3cc(-c4ccc(OCCN5CCCCC5)cc4)cnc23)cs1)C(F)(F)F` [ULK-100], the “AMPK inhibition in vitro” value in the experiment with AMPK is reported as “inhibited”.
Take `O=C(N[C@@H](C1CC1)C(F)(F)F)c1cc(-c2cnn3cc(-c4ccc(F)cc4)cnc23)cs1` [ULK-101]: the “Number of other kinases inhibited at least 75% as well as ULK1” value in experiment [5] was “four”. The “AMPK inhibition in vitro” value with AMPK was “spared”. For the same compound, the “Effect on AZD8055-induced formation of DFCP1-positive structures” value in experiment [1] (setting [6]) is “completely abrogated”. Besides, the “Effect on AZD8055-induced ATG12-positive puncta” value in the experiment on U2OS cells [2] (setting [6]) is “strongly suppressed”. For the same compound, the “Effect on AZD8055-induced increase of BafA1-induced LC3B-II accumulation” value with U2OS cells [3] (5 μM ULK-101 with 100 nM AZD8055, 3 hr) was “negated”.
